Assay outcomes deposited in PubChem by several laboratories.
Shown are actives, neighbours in structure and some others; about 1.9% of the full set was active somewhere.
FAS-TE inh: blocks the thioesterase domain of human fatty acid synthase | P49327 | recombinant FAS-TE, OMFH fluorogenic substrate, fluorescence endpoint | inhibition, % at 15 µM | 360,000 compounds, 0.67% hits;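 active = compounds whose normalised, plate-corrected inhibition of enzyme fluorescence in the single-dose primary screen is 50% or more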;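 note: 0% = DMSO with enzyme and 100% = substrate without enzyme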
ADAM10 inh: inhibits human ADAM10. recombinant ADAM10, EDANS/DABCYL FRET peptide cleavage, 3 h. inhibition, % at 7 µM. 370,000 compounds, 0.62% hits;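 active = inhibition above a per-campaign cutoff equal to the mean of compounds falling between control-based bounds plus 3 SD, cut at about 20% in these data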;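 note: 0% = DMSO wells while the 100% control is not disclosed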
SENP1 inh: SENP1 (human) catalytic domain inhibition | Q9P0U3 | recombinant SENP1 catalytic domain, CyPet-SUMO1-YPet FRET cleavage | 360,000 compounds, 0.21% hits | inhibition, % at 10 µM | AID 624204;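 active = inhibition at least 30% at 10 µM, raw YFP signal under a set limit, fluorescence ratio 0.5 to 1.5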;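 note: 0% = enzyme with DMSO and 100% = no enzyme wells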
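Test system: recombinant human SENP1 catalytic domain, His6-tagged / Medium: pH 8 Tris buffer with EDTA, NaCl, BME, BSA, NP40, catalase / Also added: SUMO1 FRET substrate flanked by Cypet and Ypet, 25 nM / Times: 50 min reaction at room temperature / Signal: FRET, CFP and YFP emission / Control set: no-enzyme low control and enzyme-plus-DMSO high control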
ADAM17 inh: inhibitors of human ADAM17; 370,000 compounds, 0.83% hits; recombinant ADAM17, EDANS/DABCYL FRET peptide cleavage; inhibition, % at 6.95 µM;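 active = inhibition above the mean of compounds lying between control limits plus 3 SD, set per campaign, cut at about 8.5% in these data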;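 note: 0% = DMSO-only wells as the low control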
Target sequence (P78536 215-824 limits assumed): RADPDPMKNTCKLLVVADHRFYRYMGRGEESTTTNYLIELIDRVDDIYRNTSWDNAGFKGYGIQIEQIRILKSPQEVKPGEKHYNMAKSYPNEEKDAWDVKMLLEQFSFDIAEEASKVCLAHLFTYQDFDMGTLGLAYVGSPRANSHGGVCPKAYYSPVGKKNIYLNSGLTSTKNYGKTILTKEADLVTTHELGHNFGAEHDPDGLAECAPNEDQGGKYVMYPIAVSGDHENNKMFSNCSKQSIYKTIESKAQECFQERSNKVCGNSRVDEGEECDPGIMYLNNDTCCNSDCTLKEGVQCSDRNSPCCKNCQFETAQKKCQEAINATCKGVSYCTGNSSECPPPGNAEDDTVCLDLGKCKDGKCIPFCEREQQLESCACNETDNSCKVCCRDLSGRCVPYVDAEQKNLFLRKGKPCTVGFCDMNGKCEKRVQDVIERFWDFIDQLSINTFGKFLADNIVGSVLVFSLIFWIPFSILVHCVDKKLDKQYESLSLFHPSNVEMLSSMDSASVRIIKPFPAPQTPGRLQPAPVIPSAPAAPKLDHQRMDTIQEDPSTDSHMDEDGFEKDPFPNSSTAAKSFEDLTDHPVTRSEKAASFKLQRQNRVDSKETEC
ADAM10 ctr: counter-screen for ADAM17 exosite inhibitors: inhibitors of human ADAM10 | shares compounds with ADAM17 inh | recombinant ADAM10, EDANS/DABCYL FRET peptide cleavage, 3 h | inhibition, % at 6.95 µM | 2,900 compounds, 47% hits | AID 743256;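 active = mean inhibition over the triplicate runs exceeds the activity threshold set in the earlier primary screen, cut at about 20% in these data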;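 note: 0% = DMSO wells and 100% = marimastat wells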
ADAM17 confirm: confirmation of inhibitors of human ADAM17; shares compounds with ADAM17 inh; recombinant ADAM17, EDANS/DABCYL QFRET peptide cleavage; inhibition, % at 6.95 µM; 2,900 compounds, 65% hits; AID 743257;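 active = mean inhibition across replicates above the hit cutoff set in the primary screen, cut at about 8.5% in these data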;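 note: 0% = DMSO wells and 100% = marimastat wells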
Starred values were filed as active, the others as inactive; . = no result given.

SMILES	FAS-TE inh	ADAM10 inh	SENP1 inh	ADAM17 inh	ADAM10 ctr	ADAM17 confirm
Cc1c(C)n(Cc2ccc(-c3ccccc3C(=O)O)cc2)c2ccc(C(=O)N[C@@H](C)c3ccc(Br)cc3)cc12	.	5	.	0	.	.
CCn1c2c(c3cc(Br)ccc31)CCC/C2=N\O	1	16	1	9.5*	0	6
Cc1ccc(/C(N)=N/OC(=O)CN(C)S(=O)(=O)c2ccc(C)cc2)cc1	12	9	2	0	.	.
COc1ccc(C2=Nc3ccc(C)cc3C(c3ccccc3)N2CC(=O)NN)cc1 (configuration not stated)	-9	-1	2	-3	.	.
O=C(CSc1nc2ccccc2[nH]1)NN=Cc1ccccc1C(=O)O	.	-25	.	-6	.	.
CC1(C)CC(=O)c2sc(NS(=O)(=O)c3ccccc3)nc2C1	-5	2	-1	-1	.	.
CC1(C(=O)N2CC3(CC(c4cccc(NC(=O)COc5ccc(Cl)cc5)c4)=NO3)C[C@@H]2C(N)=O)CC1 (some centres not stated)	-2	4	-1	-2	.	.
OC(c1cccc(Cl)c1)c1nc(/C=C/c2ccc(C(F)(F)F)cc2)cs1 (configuration not stated)	27	16	1	12*	1	6
O=C(c1cc(COc2c(F)cccc2F)on1)N1CCC(c2ccccc2Cl)C1 (configuration not stated)	40	19	0	9.5*	13	11*
C[C@H](CO)N1C[C@H](C)[C@@H](CN(C)Cc2ccc(Oc3ccccc3)cc2)Oc2c(NC(=O)c3ccncc3)cccc2C1=O	14	20	0	12*	13	8
Cc1ccc(-c2cc(C(=O)NN=Cc3sccc3C)[nH]n2)cc1C	.	-11	.	-2	.	.
O=C(NC(Nc1nc2ccc([N+](=O)[O-])cc2s1)(C(F)(F)F)C(F)(F)F)c1ccccc1Cl	23	16	-24	11*	22*	13*
COc1cccc(C(=O)OCn2nnc3ccccc3c2=O)c1OC	1	6	3	8.9*	0	0
Cc1cccc(NC(=O)c2nc[nH]c2C(=O)N[C@@H](CC(C)C)C(=O)OC(C)(C)C)c1	22	19	0	11*	30*	16*
COC(=O)[C@]12C[C@H](CC(=O)NCc3cccc(C(F)(F)F)c3)C(=O)N(Cc3ccccc3)C1=C[C@H](C1CCCC1)O[C@@H]2C	.	13	.	6	.	.
Cc1ccc(S(=O)(=O)N(C)CC(=O)O/N=C(\N)c2cccc(Br)c2)cc1	11	8	-2	12*	11	9.7*
O=C(Nc1ccccc1)C1=C[C@@H](c2ccccc2)C[C@@H](OCc2ccc(CO)cc2)O1	11	6	-1	2	.	.
CC(C)N1CCCCC(NC(=O)c2ccc(F)cc2)C1=O (configuration not stated)	.	-3	.	1	.	.
O=C(CNc1ccc(C(F)(F)F)cc1)Nc1cccc(S(=O)(=O)N2CCCC2)c1	11	10	-2	3	.	.
Cc1ccc(S(=O)(=O)NCCC(=O)Nc2ccc(Cl)c(Cl)c2)cc1	22	18	1	9.2*	25*	15*
C[C@H](CO)N1C[C@H](C)[C@H](CN(C)S(C)(=O)=O)OCc2ccccc2-c2c(n(C)c3ccccc23)C1=O	-7	-15	3	-4	.	.
C[C@@H]1CC=C[C@H]2[C@H]1C(=O)N(Cc1ccccc1)[C@H]2c1ccc2ccccc2c1	27	17	1	9.4*	10	6
C[C@H](NC(=O)c1nc[nH]c1C(=O)NC(c1ccccc1)c1ccccc1)C(=O)OCc1ccccc1	25	14	0	9.3*	3	12*
CCCCNC(=O)OC1CCC12CCC(c1ccccc1)CC2 (configuration not stated)	.	1	.	-2	.	.
N/C(=N\N=C\c1ccc(O)cc1)c1nonc1N	3	14	3	10*	17	9.2*
SMILES	FAS-TE inh	ADAM10 inh	SENP1 inh	ADAM17 inh	ADAM10 ctr	ADAM17 confirm
COC(=O)[C@]12C[C@H](CC(=O)N3CCOCC3)C(=O)N(Cc3ccccc3)C1=C[C@H](C(C)(C)C)O[C@@H]2C	.	0	.	-2	.	.
Cc1ccc(-n2c(C3CC3c3ccc(Cl)cc3)n[nH]c2=S)cc1 (configuration not stated)	20	16	1	12*	16	12*
Cc1ccc(C(=O)NC(=S)/C=C2\N(C)c3ccccc3C2(C)C)cc1	30	16	-61	18*	26*	13*
COc1ccc(NC(=O)N(C)C[C@H]2Oc3c(NC(=O)c4nc5ccccc5s4)cccc3C(=O)N([C@@H](C)CO)C[C@H]2C)cc1	4	18	2	12*	25*	13*
C[C@H](NC(=O)c1nc[nH]c1C(=O)NCc1ccc(CNC(=O)OC(C)(C)C)cc1)C(=O)OCc1ccccc1	26	15	-1	10*	37*	21*
CC1(C)CC(=O)c2sc(NS(=O)(=O)c3ccc([N+](=O)[O-])cc3)nc2C1	25	8	0	16*	22*	8
C[C@H](NC(=O)c1nc[nH]c1C(=O)NCC(=O)OCc1ccccc1)C(=O)OC(C)(C)C	12	7	3	2	.	.
Oc1ccc(Cl)cc1-c1cc(-c2ccccc2Cl)[nH]n1	-8	5	-2	3	.	.
O=C(Nc1cccc(F)c1)N(Cc1ccc(Cl)cc1)CC(O)C(F)(F)F (configuration not stated)	9	9	0	9.9*	36*	20*
COc1ccc(N2CCCN(CC(=O)Nc3ccc(Cl)cc3)CC2)cc1	.	-2	.	1	.	.
Cc1ncc([N+](=O)[O-])n1CC(=O)N/N=C/c1ccccc1F	-6	12	2	9.9*	5	3
CCCc1cc(-c2[nH]ncc2-c2ccc3c(c2)OCCCO3)c(O)cc1O	-161	4	5	11*	27*	14*
N#CC1=C(N)NC(SCC(=O)c2ccccc2)=C(C#N)C12CCCC2	-1	-1	-30	0	.	.
CC(C)(C)NS(=O)(=O)c1ccc(CCC(=O)NCc2ccc3c(c2)OCO3)cc1	-5	5	4	9.0*	8	7
CC[C@H]1C=C[C@@H](C(=O)NS(=O)(=O)c2ccc(C)cc2)N(C(C)=O)C1	.	-24	.	-5	.	.
CCN(CC)C(=O)CN(c1cc2c(cc1OC)oc1ccccc12)S(=O)(=O)c1ccc(C)cc1	20	19	3	16*	0	8
CCc1ccccc1NC(=O)CSc1nc2n[nH]c(C)c2c(=N)n1-c1ccc(OC)cc1	4	16	0	12*	-2	9.0*
COc1ccccc1NCc1nc2ccccc2n1C	.	-2	.	-3	.	.
COc1ccccc1NS(=O)(=O)c1ccc(C)c(NC(=O)c2ccc(S(=O)(=O)N3CCCCCC3)cc2)c1	45	19	1	12*	36*	18*
CC(O)(c1ccc(F)c(F)c1)c1nc(-c2cnc3ccccc3c2)cs1 (configuration not stated)	19	0	1	5	.	.
